Hits are enriched below; roughly 4.7% of the tested compounds scored in any of these assays.
MC4R antag cAMP = human MC4R antagonism in cAMP assay | MC4R-expressing cells, MTII-stimulated cAMP, LANCE TR-FRET | inhibition, % at 6.5 µM | actives 0.48% (n = 360,000);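 active = inhibition above its plate's cutoff, the mean of tested wells on that plate plus 3 SD, cut at about 29% in these data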;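 note: 0% = Melanotan II alone and 100% = Melanotan II plus saturating MCL0020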
Target sequence (P32245 whole entry, looked up): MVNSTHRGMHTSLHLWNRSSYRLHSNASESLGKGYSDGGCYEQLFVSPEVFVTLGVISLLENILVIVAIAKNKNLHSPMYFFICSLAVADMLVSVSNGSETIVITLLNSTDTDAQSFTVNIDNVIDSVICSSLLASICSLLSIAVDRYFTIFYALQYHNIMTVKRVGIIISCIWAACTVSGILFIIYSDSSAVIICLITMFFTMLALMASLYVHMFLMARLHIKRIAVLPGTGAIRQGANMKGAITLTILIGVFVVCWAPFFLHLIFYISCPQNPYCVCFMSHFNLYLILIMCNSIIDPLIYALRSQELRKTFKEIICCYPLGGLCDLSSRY
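Material: U2OS-MC4R stable cell line | Reagent: Melanotan II challenge after compound preincubation | Doses: One concentration, 6.5 µM nominal | Incubation: 30-min compound preincubation, 1-h Melanotan II challenge, 1-h detection, room temperature | Signal: TR-FRET cAMP assay | Replicates: One well per compound, no replicates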
FXN GAA850 act = frataxin GAA850 promoter activation. HEK293 lucGAA850 FXN promoter luciferase reporter, 24 h; percent of 10 µM SAHA response. activation, % at 6 µM. AID 540364. actives 0.56% (n = 360,000);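 active = activation above the average of all compounds screened plus 3 SD, cutoff fixed separately per campaign, cut at about 7.5% in these data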;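 note: 0% = DMSO wells and 100% = 10 µM SAHA wells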
AHR activator = activators of human aryl hydrocarbon receptor; activation, % at 5 µM; AHR-responsive luciferase reporter cells, luminescence; AID 2796; actives 2.5% (n = 320,000); in the data active = activation above about 47%;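 note: 0% = vehicle wells and 100% = reference agonist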
MC4R ag barr = human MC4R agonism via beta-arrestin; actives 0.98% (n = 360,000); activation, % at 8.9 µM; U2OS MC4R beta-arrestin complementation, luminescence; percent of melanotan II response, DMSO zero;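 active = activation above a per-plate cutoff, the mean activation of sample wells on that plate plus 3 SD, cut at about 8% in these data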
m5-HT2A agonist = activates the mouse 5-HT2A serotonin receptor | actives 0.66% (n = 360,000) | P35363 | CHO-K1 mHTR2A beta-arrestin complementation, luminescence; percent of 30 µM serotonin response | activation, % at 7.6 µM;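 active = activation above a run cutoff, the mean activation of all tested compounds plus 3 SD, cut at about 14% in these data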;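 note: 0% = plate median of compound wells and 100% = 30 µM serotonin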
MOR ag counter = counter-screen for mouse HTR2A agonists: human mu opioid receptor agonists; U2OS OPRM1 beta-arrestin PathHunter, luminescence; DMSO 0%, DAMGO 9.3 µM 100%; shares compounds with m5-HT2A agonist; actives 5.3% (n = 2,300); AID 624380; activation, % at 9.3 µM;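 active = mean activation above the mean of DMSO-only wells plus 3 SD, cut at about 0.5% in these data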
m5-HT2A ag conf = mouse HTR2A agonism confirmed | shares compounds with m5-HT2A agonist | CHO-K1 PathHunter beta-arrestin recruitment, luminescence; DMSO 0%, 30 µM serotonin 100% | activation, % at 7.6 µM | actives 19% (n = 2,300) | AID 624381;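 active = mean activation across triplicates above the hit threshold derived in the original primary screen, cut at about 15% in these data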
Starred values were filed as active, the others as inactive; x = not tested or not shown.

SMILES	MC4R antag cAMP	FXN GAA850 act	AHR activator	MC4R ag barr	m5-HT2A agonist	MOR ag counter	m5-HT2A ag conf
CN(CCO)S(=O)(=O)c1ccc2c(c1)C(=NN)c1cc(S(=O)(=O)N(C)CCO)ccc1-2	-10	1	3	-3	5	x	x
CCOC(=O)N1CCC(N2CCCC(C(=O)c3ccccc3OC)C2)CC1 (stereo not drawn)	-1	0	-5	-1	27*	-1	54*
COc1cccc(NC(=O)c2oc3ccccc3c2NC(=O)c2ccc3c(c2)OCO3)c1	3	2	-6	0	0	x	x
O=C(Nc1ccccc1N1CCCCC1)c1ccc(-c2cccc(Cl)c2)o1	0	2	13	-2	1	x	x
CCOc1cc(CNCc2cccnc2)cc(Br)c1OCC(N)=O	3	1	7	2	0	x	x
Cc1ccccc1OCc1nc2ccccc2c(=O)n1N	1	5	14	-2	0	x	x
Nc1nc(CN2CCN(c3cccc(Cl)c3)CC2)nc(N2CCCc3ccccc32)n1	4	-1	-3	5	24*	0	77*
CC(OC(=O)c1ccccc1Br)C(=O)Nc1nc(-c2cccc([N+](=O)[O-])c2)cs1 (stereo not drawn)	10	2	-1	0	17*	0	-4
Cc1ccccc1CNC(=O)c1ccc2nc([C@@H]3O[C@H](CO)[C@H](O)[C@H](O)[C@H]3O)[nH]c2c1	13	1	x	-1	-1	x	x
CCCOC(=O)C(C)Sc1n[nH]c(=O)[nH]c1=O (stereo not drawn)	5	3	0	-2	14*	-1	-2
Cc1cccc(C(=O)OCC(=O)c2c(N)n(CC(C)C)c(=O)n(C)c2=O)c1[N+](=O)[O-]	7	1	-3	0	17*	0	-1
Cc1ccc(Nc2nc(N)c([N+](=O)[O-])c(N3CCC(C)CC3)n2)cc1C	-4	0	28	1	2	x	x
Cn1cccc1C(=O)Nc1ccc(N2CCOCC2)cc1	0	3	-2	1	15*	0	2
CCn1cc(C(=O)N2CCN(c3ccccc3F)CC2)c(=O)c2ccc(C)nc21	-2	1	-1	-1	15*	-1	-2
O=S(=O)(NCCSc1ccccc1)c1cccs1	5	2	1	-1	15*	-1	-5
O=C(C1CCC(CNc2c(N3CCCCC3)c(=O)c2=O)CC1)N1CCCCC1 (stereo not drawn)	16	0	-2	1	19*	0	3
Oc1cccc2ccc(/C=C/c3ccccc3Br)nc12	9	0	28	-5	-16	x	x
Cc1cccc(-n2c(O)c(C=Nc3ccccc3O)c3ccccc3c2=O)n1	-3	-3	-8	-1	-3	x	x
CC(=O)c1ccc(OCC(O)CN2CCN(CCO)CC2)cc1 (stereo not drawn)	8	1	1	0	17*	-1	-3
COc1cccc(-n2c(SCC(=O)N3CCCCC3)nc3c([nH]c4ccccc43)c2=O)c1	9	-2	17	0	21*	-1	-4
Cc1nn(-c2ccccc2)c(Cl)c1/C=N/NC(N)=O	-18	5	0	0	1	x	x
Cc1cc([N+](=O)[O-])ccc1NC(=O)c1cncc(Br)c1	-5	-2	1	-1	16*	0	-5
O[C@@H](c1cc(C(F)(F)F)nc2c(C(F)(F)F)cccc12)[C@H]1CCCCN1	-1	-1	2	2	26*	0.9*	14
CCCCN(C(=O)c1cccc2c(=O)c(C)c(-c3ccccc3)oc12)c1ccccc1	17	-1	x	6	38*	0	10
Nc1ncnc(N2CCOCC2)c1N	13	1	4	-2	4	x	x
SMILES	MC4R antag cAMP	FXN GAA850 act	AHR activator	MC4R ag barr	m5-HT2A agonist	MOR ag counter	m5-HT2A ag conf
O=C(Nc1sc2c(c1C(=O)O)CCCC2)c1ccc(F)cc1	19	-1	x	1	7	x	x
COc1ccc(S(=O)(=O)N2c3ccccc3NC(=O)CC2C)cc1 (stereo not drawn)	5	1	0	-1	19*	-1	-3
CC(C(=O)Nc1ccc2[nH]c(=O)[nH]c2c1)N1CCN(Cc2ccc3c(c2)OCO3)CC1 (stereo not drawn)	10	0	-2	-2	-9	x	x
CC1(C(=O)NCc2ccccc2)CSCC(=O)N1Cc1cccc(C(F)(F)F)c1 (stereo not drawn)	x	x	x	x	-4	x	x
Cc1ccn2cc(CCNS(=O)(=O)c3ccc4c(c3)CCCC4)nc2c1	-4	3	1	0	25*	-1	-5
CCOc1ccc(NC(=O)CSc2nc3ccsc3c(=O)n2Cc2ccc(C(=O)O)cc2)cc1	3	1	x	-1	7	x	x
O=C(CN(C(=O)c1csnn1)c1ccc(Cl)cc1)NCc1ccc2c(c1)OCO2	18	1	4	2	1	x	x
COC(=O)[C@H]1C[C@H](OC(=O)Nc2c(C)noc2C)[C@@]2(O)CN(S(=O)(=O)c3ccc(C)cc3)CC2[C@H]1C(=O)OC (stereo partly drawn)	5	-1	x	-2	16*	0	-2
CCC(C(=O)NC(C)(C)C)n1c(-c2ccc3c(c2)OCO3)nc2ccccc21 (stereo not drawn)	x	x	x	x	-1	x	x
COc1ccc(NC(=O)C2CCCN2S(=O)(=O)c2ccc3c(c2)C(C)(C)C(=O)N3C)cc1 (stereo not drawn)	18	-2	x	0	34*	0	-3
O=C(COC(=O)CCC(=O)c1ccc(Cl)cc1)NCCc1ccccc1	2	1	0	-2	18*	-1	-4
CC(NC(=O)COC(=O)/C=C/c1ccc(Cl)cc1)c1ccccc1 (stereo not drawn)	8	2	1	1	-1	x	x
CSCCC(C(=O)Nc1c(C)cccc1C)n1c(COc2ccc(C)cc2)nc2ccccc21 (stereo not drawn)	x	x	x	x	-5	x	x
O=C(O)C1C2C=CC(C2)C1C(=O)NCCc1cccc(Cl)c1 (stereo not drawn)	3	0	0	-1	32*	0	5
COc1ccc(C(=O)CC(=O)C(=O)Nc2cc(C)ccc2C)cc1	-1	1	32	0	0	x	x
